{"data": "Measurements of several laboratories", "KIT": "Mast/stem cell growth factor receptor Kit (KIT, Homo sapiens, UniProt P10721)", "KIT V559D": "Mast/stem cell growth factor receptor Kit (KIT, Homo sapiens, UniProt P10721, V559D)", "KIT D816H": "Mast/stem cell growth factor receptor Kit (KIT, Homo sapiens, UniProt P10721, D816H)", "KIT L576P": "Mast/stem cell growth factor receptor Kit (KIT, Homo sapiens, UniProt P10721, L576P)", "KIT autoinhibited": "Mast/stem cell growth factor receptor Kit, autoinhibited (KIT, Homo sapiens, UniProt P10721)", "note": "Protocols differ between the studies behind these lines."}
{"SMILES": "COc1ccc2c(O[C@@H]3C[C@H]4C(=O)N[C@]5(C(=O)O)CC5/C=C\\CCCCC[C@H](NC(=O)OC5CCCC5)C(=O)N4C3)cc(-c3csc(NC(=O)C(C)C)n3)nc2c1C (stereo partly drawn)", "target": "KIT", "observed": "cell-free assay", "method": "competition with immobilised ligand", "tested at": "1 µM", "remaining binding": "100%"}
{"SMILES": "O=C(c1ccc(Nc2ncc(Cl)c(-c3cc4ccccc4s3)n2)cc1)N1CCC(N2CCCC2)CC1", "target": "KIT", "observed": "binding", "method": "competition with immobilised ligand", "tested at": "1 µM", "remaining binding": "18%"}
{"SMILES": "C[C@@H]1CN(c2cc(-c3n[nH]c4ccc(OC5(C)CC5)cc34)ncn2)C[C@H](C)O1", "target": "KIT V559D", "observed": "cell-free assay", "method": "competition with immobilised ligand", "tested at": "0.1 µM", "remaining binding": "100%"}
{"SMILES": "O=C(c1ccc(Nc2nccc(-c3cc4ccccc4s3)n2)cc1)N1CCC(N2CCCC2)CC1", "target": "KIT V559D", "observed": "binding", "method": "competition with immobilised ligand", "tested at": "1 µM", "remaining binding": "18%"}
{"SMILES": "COc1cnc(Nc2cccc(S(N)(=O)=O)c2)nc1N1CCN(c2ccccc2)CC1", "target": "KIT", "observed": "binding", "method": "competition with immobilised ligand", "tested at": "1 µM", "remaining binding": "93%"}
{"SMILES": "CN(c1nccc(-c2cnn3ncccc23)n1)C1CC1", "target": "KIT D816H", "observed": "binding", "tested at": "1 µM", "remaining binding": "83%"}
{"SMILES": "O=C(NCCCN1CCOCC1)c1ccc(Nc2nccc(-c3cc4ccccc4s3)n2)cc1", "target": "KIT L576P", "observed": "binding", "method": "competition with immobilised ligand", "tested at": "1 µM", "remaining binding": "8.7%"}
{"SMILES": "O=S(=O)(NC1CCC(c2cc(F)ccc2F)(S(=O)(=O)c2ccc(Cl)cc2)CC1)C(F)(F)F (stereo not drawn)", "target": "KIT L576P", "observed": "cell-free assay", "method": "competition with immobilised ligand", "tested at": "1 µM", "remaining binding": "100%"}
{"SMILES": "C[C@@H](c1ccc(-n2cnc3c(N)ncnc32)cc1)N1CCc2nn(C)c(Cc3ccccc3)c2C1=O", "target": "KIT autoinhibited", "observed": "binding", "method": "competition with immobilised ligand", "tested at": "0.1 µM", "remaining binding": "97%"}
{"SMILES": "C[C@H]1CCN(c2nccc(-c3cnn4ncccc34)n2)C1", "target": "KIT autoinhibited", "observed": "binding", "tested at": "1 µM", "remaining binding": "73%"}
{"SMILES": "CC1=C(C#N)[C@@H](c2ccc3[nH]nc(C)c3c2)C(C#N)=C(c2ccc(Cl)cc2)N1", "target": "KIT", "observed": "cell-free assay", "method": "competition with immobilised ligand", "tested at": "1 µM", "remaining binding": "95.4%"}
{"SMILES": "Cc1cnc(Nc2ccc(C(=O)N3CCC(N4CCCC4)CC3)cc2)nc1-c1cc2ccccc2s1", "target": "Mast/stem cell growth factor receptor Kit (KIT, Homo sapiens, UniProt P10721, A829P)", "observed": "binding", "method": "competition with immobilised ligand", "tested at": "1 µM", "remaining binding": "7.2%"}
{"SMILES": "c1cncc(-c2cccc(Nc3nccc(NC4CCCCC4)n3)c2)c1", "target": "Mast/stem cell growth factor receptor Kit (KIT, Homo sapiens, UniProt P10721, T670I/V559D)", "observed": "binding", "method": "competition with immobilised ligand", "tested at": "10 µM", "remaining binding": "29%"}
{"SMILES": "N[C@H]1CCN(c2nccc(-c3cnn4ncccc34)n2)C1", "target": "KIT D816H", "observed": "binding", "tested at": "1 µM", "remaining binding": "64%"}
{"SMILES": "CO[C@H]1CC[C@H](CNc2ccc(S(=O)(=O)NC(=O)c3ccc(N4CCN(CC5=C(c6ccc(Cl)cc6)CC(C)(C)CC5)CC4)cc3Oc3cnc4[nH]ccc4c3)cc2[N+](=O)[O-])CC1", "target": "Mast/stem cell growth factor receptor Kit (KIT, Homo sapiens, UniProt P10721, D816V)", "observed": "cell-free assay", "method": "competition with immobilised ligand", "tested at": "1 µM", "remaining binding": "100%"}
{"SMILES": "c1cnn2ncc(-c3ccnc(N4CCC45COC5)n3)c2c1", "target": "KIT L576P", "observed": "binding", "tested at": "1 µM", "remaining binding": "70%"}
{"SMILES": "O=C(Nc1c[nH]nc1C(=O)NC1CCNCC1)c1cc(F)cc(F)c1", "target": "Mast/stem cell growth factor receptor Kit (KIT, Homo sapiens, UniProt P10721, V559D/V654A)", "observed": "binding", "method": "competition with immobilised ligand", "tested at": "1 µM", "remaining binding": "100%"}
{"SMILES": "CN(CCCC(F)(F)F)c1nccc(-c2cnn3ncccc23)n1", "target": "KIT V559D", "observed": "binding", "tested at": "1 µM", "remaining binding": "100%"}
{"SMILES": "CCS(=O)(=O)c1cc2cc(C[C@](O)(CC(C)(C)c3ccc(F)cc3C(N)=O)C(F)(F)F)[nH]c2cn1", "target": "KIT L576P", "observed": "cell-free assay", "method": "competition with immobilised ligand", "tested at": "1 µM", "remaining binding": "83%"}
{"SMILES": "CN(C)c1ncc(F)c(-c2cnn3ncccc23)n1", "target": "KIT", "observed": "binding", "tested at": "1 µM", "remaining binding": "100%"}
{"SMILES": "FC(F)(F)c1ccc2c(c1)nc(-c1cccnc1)n2C1CC1", "target": "KIT V559D", "observed": "cell-free assay", "method": "competition with immobilised ligand", "tested at": "1 µM", "remaining binding": "100%"}
